Experimental findings from ChEMBL document CHEMBL4177576, “Linker structure-activity relationships in fluorodeoxyglucose chlorambucil conjugates for tumor-targeted chemotherapy” (Bioorg Med Chem, 2017) are described below.

Active and inactive are the calls of the source. No cut-off for these calls is given here.

Broadly, the IC50 is the concentration needed to halve the response being measured.

For assay [1], the system named is PC-3. Briefly: Cytotoxicity against human PC3 assessed as inhibition of cell growth incubated for 48 hrs by resazurin reduction test. The format is functional, cell-based. The following applies: PC-3, 48 h. The gist of the method: (§1)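 Monolayers grown in MEM with 10% fetal calf serum, pyruvate, vitamins, non-essential amino acids and gentamicin at 37 °C, 5% CO2. Cells were seeded at 5×10^3/well and left 16 h to adhere. Compounds were added from DMSO stocks (final 0.5% DMSO) for 48 h continuous exposure, in triplicate. Resazurin 25 μg/mL was then added for 1 h and fluorescence read at 530/590 nm. IC50 was taken from concentration–cell number curves as % of control after blank subtraction.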
(Resazurin is reduced to fluorescent resorufin, in cell work by metabolically active cells.)

Assay [2] has as its system A549 (Homo sapiens). As to the kind of experiment: Cytotoxicity against human A549 assessed as inhibition of cell growth up to 200 uM incubated for 48 hrs in absence of 50 uM chlorambucil by resazurin reduction test.
The test system of assay [3] is A549 (Homo sapiens). Briefly: Cytotoxicity against human A549 assessed as inhibition of cell growth up to 200 uM incubated for 48 hrs in presence of 50 uM chlorambucil by resazurin reduction test.
For assay [4], the system named is M4Beu cell line. As to the kind of experiment: Cytotoxicity against human M4Beu assessed as inhibition of cell growth incubated for 48 hrs by resazurin reduction test. The class given is functional, cell-based. A digest of the protocol: as §1
Assay [5] concerns PA-1. Briefly: Cytotoxicity against human PA1 assessed as inhibition of cell growth incubated for 48 hrs by resazurin reduction test. The class given is functional, cell-based. Particulars: PA-1, 48 h. A digest of the protocol: as §1
Assay [6] concerns MCF7. Briefly: Cytotoxicity against human MCF7 assessed as inhibition of cell growth incubated for 48 hrs by resazurin reduction test. Particulars: MCF7, 48 h. The class given is functional, cell-based. The gist of the method:
as §1

Assay [7] relates to Fibroblast. As to the kind of experiment: Cytotoxicity against human fibroblasts assessed as inhibition of cell growth incubated for 48 hrs by resazurin reduction test. The class given is cell-based. A digest of the protocol: as §1
Assay [8] has as its system A549. As to the kind of experiment: Cytotoxicity against human A549 assessed as inhibition of cell growth incubated for 48 hrs by resazurin reduction test. The following applies: A549, 48 h. The class given is functional, cell-based. The gist of the method:
as §1

In the case of `O=C(O)CCCc1ccc(N(CCCl)CCCl)cc1` [CHLORAMBUCIL], the IC50 in assay [1] is more than 100 µM.
With `CC(=O)OC[C@H]1OC(OC(C)=O)[C@H](F)[C@@H](OC(C)=O)[C@@H]1OC(C)=O` (stereo partly drawn), the “growth inhibition (GI)” value in assay [2] and in assay [3] was “Active” in each case.
Regarding `CC(=O)OC[C@H]1O[C@@H](Oc2ccc(NC(=O)CNC(=O)CCCc3ccc(N(CCCl)CCCl)cc3)cc2)[C@H](F)[C@@H](OC(C)=O)[C@@H]1OC(C)=O`, the IC50 in assay [4] stood at 15 µM; in assay [5], 1.5 µM; in assay [1], 7 µM; in assay [6] it was 16 µM; in assay [7] it was 17 µM.
On to `CC(=O)OC[C@H]1O[C@@H](OC(=O)NCC(=O)Nc2ccc(NC(=O)CCCc3ccc(N(CCCl)CCCl)cc3)cc2)[C@H](F)[C@@H](OC(C)=O)[C@@H]1OC(C)=O`, for which the IC50 in assay [4] amounted to 18 µM; in assay [5], 0.8 µM; in assay [1], 6.5 µM; in assay [6] it was 13 µM; in assay [7], 10 µM; in assay [8] it was 13 µM.
With `CC(=O)OC[C@H]1O[C@@H](OC(=O)Nc2ccc(NC(=O)CNC(=O)CCCc3ccc(N(CCCl)CCCl)cc3)cc2)[C@H](F)[C@@H](OC(C)=O)[C@@H]1OC(C)=O`, the IC50 came out at 31 µM in assay [4]; 1.3 µM in assay [5]; 4.9 µM in assay [1]; 15 µM in assay [6]; 21 µM in assay [7]; 9 µM in assay [8].
Turning to `CC(=O)OC[C@H]1O[C@@H](NC(=O)c2ccc(NC(=O)CNC(=O)CCCc3ccc(N(CCCl)CCCl)cc3)cc2)[C@H](F)[C@@H](OC(C)=O)[C@@H]1OC(C)=O`, the IC50 amounted to 17.8 µM in assay [4]; 13 µM in assay [5]; 6 µM in assay [1]; 7 µM in assay [6]; 8 µM in assay [7]; 30 µM in assay [8].
As to `CC(=O)OC[C@H]1O[C@@H](NC(=O)c2ccc(OC(=O)CCCc3ccc(N(CCCl)CCCl)cc3)cc2)[C@H](F)[C@@H](OC(C)=O)[C@@H]1OC(C)=O`, the IC50 in assay [4] is more than 50 µM; in assay [5] it was 4 µM; in assay [1], more than 50 µM; in assay [6] it was more than 50 µM; in assay [7] it was more than 50 µM; in assay [8], 19 µM.
For the molecule `CC(=O)OC[C@H]1O[C@@H](NC(=O)COC(=O)CCCc2ccc(N(CCCl)CCCl)cc2)[C@H](F)[C@@H](OC(C)=O)[C@@H]1OC(C)=O`, the IC50 in assay [4] was more than 50 µM; in assay [5], 3.8 µM; in assay [1], more than 50 µM; in assay [6] it was more than 50 µM; in assay [7], more than 50 µM; in assay [8] it was 15 µM.
With `CC(=O)OC[C@H]1O[C@@H](Oc2ccc(NC(=O)CNC(=O)CNC(=O)CCCc3ccc(N(CCCl)CCCl)cc3)cc2)[C@H](F)[C@@H](OC(C)=O)[C@@H]1OC(C)=O`, the IC50 was more than 50 µM in assay [4]; 4 µM in assay [5]; 20 µM in assay [1]; 32 µM in assay [6]; more than 50 µM in assay [7]; more than 50 µM in assay [8].
`OC[C@H]1OC(O)[C@H](F)[C@@H](O)[C@@H]1O` (stereo partly drawn): the “growth inhibition (GI)” value in assay [2] and in assay [3] was “Active” in each case.
Regarding `CC(=O)OC[C@H]1O[C@@H](Oc2ccc(NC(=O)c3ccc(NC(=O)CCCc4ccc(N(CCCl)CCCl)cc4)cc3)cc2)[C@H](F)[C@@H](OC(C)=O)[C@@H]1OC(C)=O`, the IC50 turned out to be 3 µM in assay [4]; 2.1 µM in assay [1]; 3.4 µM in assay [6]; 3 µM in assay [7]; 6 µM in assay [8].
As to `CC(=O)OC[C@H]1O[C@@H](OC(=O)c2ccc(NC(=O)CCCc3ccc(N(CCCl)CCCl)cc3)cc2)[C@H](F)[C@@H](OC(C)=O)[C@@H]1OC(C)=O`, the IC50 in assay [4] stood at 6 µM; in assay [5] it was 0.45 µM; in assay [1], 4 µM; in assay [6] it was 6 µM; in assay [7], 4 µM; in assay [8], 1.7 µM.
`CC(=O)OC[C@H]1O[C@@H](OC(=O)Nc2ccc(OC(=O)CCCc3ccc(N(CCCl)CCCl)cc3)cc2)[C@H](F)[C@@H](OC(C)=O)[C@@H]1OC(C)=O`: the concentration for half-maximal inhibition (IC50) is more than 50 µM in assay [4]; 6 µM in assay [5]; more than 50 µM in assay [1]; more than 50 µM in assay [6]; more than 50 µM in assay [7]; 22 µM in assay [8].
`CC(=O)OC[C@H]1O[C@@H](Oc2ccc(NC(=O)CC(=O)NCCCc3ccc(N(CCCl)CCCl)cc3)cc2)[C@H](F)[C@@H](OC(C)=O)[C@@H]1OC(C)=O`: the IC50 was 13.8 µM in assay [4]; 2 µM in assay [5]; 8 µM in assay [1]; 14 µM in assay [6]; more than 50 µM in assay [7]; more than 50 µM in assay [8].
`CC(=O)OC[C@H]1O[C@@H](NC(=O)CC(=O)NCCCc2ccc(N(CCCl)CCCl)cc2)[C@H](F)[C@@H](OC(C)=O)[C@@H]1OC(C)=O`: the concentration for half-maximal inhibition (IC50) in assay [4] worked out at 12 µM; in assay [5], 0.4 µM; in assay [1], 5 µM; in assay [6] it was 9 µM; in assay [7] it was 13 µM; in assay [8], 8 µM.
For the molecule `CC(=O)OC[C@H]1O[C@@H](OC(=O)NCC(=O)Nc2ccc(OC(=O)CCCc3ccc(N(CCCl)CCCl)cc3)cc2)[C@H](F)[C@@H](OC(C)=O)[C@@H]1OC(C)=O`, the IC50 is 30 µM in assay [4]; 9 µM in assay [5]; more than 50 µM in assay [1]; 39.5 µM in assay [6]; 32 µM in assay [7]; 39 µM in assay [8].
With `CC(=O)OC[C@H]1O[C@@H](OC(=O)Nc2ccc(NC(=O)CCCc3ccc(N(CCCl)CCCl)cc3)cc2)[C@H](F)[C@@H](OC(C)=O)[C@@H]1OC(C)=O`, the IC50 in assay [4] is 29 µM; in assay [5] it was 1.2 µM; in assay [1], 3.6 µM; in assay [6], 35 µM; in assay [7] it was more than 50 µM; in assay [8] it was 2 µM.
Regarding `CC(=O)OC[C@H]1O[C@@H](Oc2ccc(NC(=O)COC(=O)CCCc3ccc(N(CCCl)CCCl)cc3)cc2)[C@H](F)[C@@H](OC(C)=O)[C@@H]1OC(C)=O`, the IC50 in assay [4] is more than 50 µM; in assay [5] it was 7.6 µM; in assay [1] it was more than 50 µM; in assay [6], more than 50 µM; in assay [7], 32.5 µM; in assay [8], 39 µM.
